Laboratory results: ChEMBL document CHEMBL1153730, “Bioactive constituents of the stem bark of Beilschmiedia zenkeri” (J Nat Prod, 2009)
In brackets after ≈: the same amount, converted by molar mass. Activity calls are given as the source filed them. The rule behind the calls is not given here.

What was measured:
Pseudomonas agarici = assay: Antibacterial activity against Pseudomonas agarici by agar well diffusion method; format: functional
Method in brief: (§1)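 Agar well diffusion on pure compounds, with the value reported as MIC. Ampicillin was the positive control for B. subtilis and gentamicin for P. agarici.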

Bacillus subtilis = assay: Antibacterial activity against Bacillus subtilis by agar well diffusion method; format: functional; method in brief: as §1
Streptococcus minor = assay: Antibacterial activity against Streptococcus minor by agar well diffusion method; format: functional
Method in brief: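 Agar well diffusion run on extracts and pure compounds, following earlier reports. Ampicillin served as the positive control for this strain. Activity was reported as MIC (µM).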

Plasmodium falciparum = assay: Antiplasmodial activity against chloroquine-resistant Plasmodium falciparum W2 rings after 48 hrs by FACS analysis; format: functional, organism-based; conditions: W2, 48 h

Compound	Activity (Pseudomonas agarici)	Activity (Bacillus subtilis)	Activity (Streptococcus minor)	IC50 (Plasmodium falciparum)	MIC (Pseudomonas agarici)	MIC (Bacillus subtilis)	MIC (Streptococcus minor)
COc1cc2c(c(OC)c1OC)[C@H](O[C@@H]1C[C@@H](c3ccccc3)Oc3cc(OC)c(OC)c(OC)c31)C[C@@H](c1ccccc1)O2	inactive	inactive	inactive				
COc1cc(O)c2c(c1OC)OC(c1ccccc1)CC2=O (stereo not given)	inactive	inactive	inactive	9.3 µM			
C=C(C)[C@@H]1CC[C@]2(C(=O)O)CC[C@]3(C)[C@H](CC[C@@H]4[C@@]5(C)CC[C@H](O)C(C)(C)[C@@H]5CC[C@]43C)[C@@H]12 [BETULINIC ACID]	inactive	inactive	inactive	5.2 µM			
O=C(/C=C/c1ccccc1)NCCc1ccc2c(c1)OCO2	inactive	inactive	inactive				
CC(C)CNC(=O)/C=C/C=C/CCCCCC/C=C/c1ccc2c(c1)OCO2 [GUINEENSINE]			inactive	3.7 µM	81.5 µM (≈ 31.3 µg/mL)	163 µM (≈ 62.5 µg/mL)	
COc1cc2c(c(OC)c1OC)[C@H](O)C[C@@H](c1ccccc1)O2	inactive	inactive	inactive				
COc1cc2c(c(O)c1OC)[C@H](O[C@@H]1C[C@@H](c3ccccc3)Oc3cc(OC)c(OC)c(OC)c31)C[C@@H](c1ccccc1)O2 [BEILSCHMIEFLAVONOID B]	inactive	inactive					198 µM (≈ 119 µg/mL)
COc1cc2c(c(OC)c1OC)[C@H](OC)C[C@@H](c1ccccc1)O2	inactive	inactive	inactive				
CCCCCCCCCCCCCCC(=O)OC[C@@H](O)CO	inactive	inactive	inactive				
